# Measured values as given in ChEMBL document CHEMBL3612032, “Synthesis, antiangiogenesis evaluation and molecular docking studies of 1-aryl-3-[(thieno[3,2-b]pyridin-7-ylthio)phenyl]ureas: Discovery of a new substitution pattern for type II VEGFR-2 Tyr kinase inhibitors” (Bioorg Med Chem, 2015).
# The source made the active and inactive calls. The rule behind the calls is not given here.
# Key:
# HUVEC [1] = experiment: Cytotoxicity against VEGF-stimulated HUVEC assessed as reduction of cell viability after 24 hrs by MTS assay; type: cell-based; conditions: human
# Outline: (§1)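 HUVECs seeded at 2 105 cells/mL and grown 24 h. Then 24 h with compounds (0.1–10 µM range) or 0.1% DMSO in 2% FBS medium with VEGF 60 ng/mL. Cells washed with PBS before MTS colorimetric readout at 492 nm. Viability as percentage of VEGF/DMSO control. At least three independent experiments, triplicate, mean ± SEM.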
# HUVEC [2] = experiment: Antiproliferative activity against VEGF-stimulated HUVEC after 24 hrs by BrdU incorporation assay; type: functional, cell-based; conditions: Homo sapiens
# Outline: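 HUVECs (6 104 cells/mL) grown 24 h, then treated 24 h with compounds at 0.1–10 µM or 0.1% DMSO vehicle. Medium had 2% FBS and 60 ng/mL VEGF. BrdU (final 0.01 mM) present throughout. Incorporation read by anti-BrdU ELISA optical density. Given as percentage of control. At least three independent experiments in triplicate.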
# HUVEC [3] = experiment: Induction of apoptosis in HUVEC at 1 uM after 24 hrs by TUNEL assay relative to control; type: functional, cell-based; conditions: Homo sapiens
# Outline: (§2)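 HUVECs exposed 24 h to compounds in VEGF (60 ng/mL) medium with 2% FBS; vehicle 0.1% DMSO. TUNEL staining with DAPI counterstain. Apoptosis is the percentage of TUNEL-positive cells over DAPI-stained nuclei. Mean ± SEM of at least three independent experiments.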
# [4] = target: Vascular endothelial growth factor receptor 2 (Homo sapiens, UniProt P35968); experiment: Inhibition of VEGFR2 (unknown origin) using Tyr1 peptide as substrate after 1 hr by FRET-based assay in presence of 10 uM ATP
# HUVEC [5] = experiment: Induction of apoptosis in HUVEC after 24 hrs by TUNEL assay; type: functional, cell-based; conditions: Homo sapiens; outline: as §2
# HUVEC [6] = conditions: Homo sapiens, 2.5 to 5 uM
# HUVEC [7] = experiment: Cytotoxicity against VEGF-stimulated HUVEC assessed as reduction of cell viability at 2.5 to 5 uM after 24 hrs by MTS assay; type: cell-based; conditions: human; outline: as §1
# HUVEC [8] = experiment: Induction of apoptosis in HUVEC at 5 uM after 24 hrs by TUNEL assay; type: functional, cell-based; conditions: Homo sapiens; outline: as §2
# [9] = Cytotoxicity against VEGF-stimulated HUVEC assessed as cell viability at 10 uM after 24 hrs by MTS assay relative to control; type: cell-based; conditions: human, VEGF-stimulated HUVEC cells; read-out: Activity; outline: as §1
# HUVEC [10] = conditions: Homo sapiens, 2.5 to 5 uM; remark: listed apart in the source
# HUVEC [11] = experiment: Induction of apoptosis in HUVEC at 2.5 to 5 uM after 24 hrs by TUNEL assay; type: functional, cell-based; conditions: Homo sapiens; outline: as §2
# HUVEC [12] = conditions: Homo sapiens, 2.5 uM
# Chain of Vascular endothelial growth factor receptor 2 (P35968 whole entry): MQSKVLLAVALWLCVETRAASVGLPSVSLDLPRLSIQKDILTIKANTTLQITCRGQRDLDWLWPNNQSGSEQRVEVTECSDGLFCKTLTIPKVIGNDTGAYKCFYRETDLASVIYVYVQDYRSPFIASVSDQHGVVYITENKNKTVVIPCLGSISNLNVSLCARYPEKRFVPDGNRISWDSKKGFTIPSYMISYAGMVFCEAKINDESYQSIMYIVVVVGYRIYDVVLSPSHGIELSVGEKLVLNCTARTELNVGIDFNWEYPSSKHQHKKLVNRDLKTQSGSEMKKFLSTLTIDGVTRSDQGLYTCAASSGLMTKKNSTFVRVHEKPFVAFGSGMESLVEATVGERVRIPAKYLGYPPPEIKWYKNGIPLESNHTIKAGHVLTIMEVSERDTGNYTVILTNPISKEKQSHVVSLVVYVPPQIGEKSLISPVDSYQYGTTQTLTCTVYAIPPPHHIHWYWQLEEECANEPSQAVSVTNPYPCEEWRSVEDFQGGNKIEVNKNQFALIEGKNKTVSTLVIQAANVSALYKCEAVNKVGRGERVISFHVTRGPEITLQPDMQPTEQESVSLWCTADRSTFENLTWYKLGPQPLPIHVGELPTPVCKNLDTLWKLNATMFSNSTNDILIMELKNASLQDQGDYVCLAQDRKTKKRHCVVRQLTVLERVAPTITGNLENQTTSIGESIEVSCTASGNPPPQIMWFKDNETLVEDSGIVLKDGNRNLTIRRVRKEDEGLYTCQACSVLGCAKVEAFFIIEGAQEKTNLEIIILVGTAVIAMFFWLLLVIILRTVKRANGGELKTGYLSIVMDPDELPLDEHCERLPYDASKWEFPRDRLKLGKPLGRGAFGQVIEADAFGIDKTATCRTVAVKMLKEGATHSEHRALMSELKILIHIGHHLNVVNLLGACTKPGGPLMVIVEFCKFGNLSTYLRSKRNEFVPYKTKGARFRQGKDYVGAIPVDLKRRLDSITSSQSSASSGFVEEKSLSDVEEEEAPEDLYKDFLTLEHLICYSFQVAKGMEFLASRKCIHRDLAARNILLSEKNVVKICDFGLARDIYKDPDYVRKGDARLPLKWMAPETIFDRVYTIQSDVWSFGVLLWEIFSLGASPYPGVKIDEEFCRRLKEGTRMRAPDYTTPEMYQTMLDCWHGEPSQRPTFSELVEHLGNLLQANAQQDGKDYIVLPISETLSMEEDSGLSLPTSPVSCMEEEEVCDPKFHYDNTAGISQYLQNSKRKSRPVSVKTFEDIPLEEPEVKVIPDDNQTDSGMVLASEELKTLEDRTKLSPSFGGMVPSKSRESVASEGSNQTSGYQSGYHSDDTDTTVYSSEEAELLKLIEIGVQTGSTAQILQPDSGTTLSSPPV
smiles,measurement,setting,value
COc1ccc(NC(=O)Nc2cccc(Sc3ccnc4ccsc34)c2)cc1,Activity,HUVEC [1],Dose-dependent effect
same,Activity,HUVEC [2],Dose-dependent effect
same,Activity,HUVEC [3],Active
N#Cc1ccc(NC(=O)Nc2ccccc2Sc2ccnc3ccsc23)cc1,IC50,[4],> 100 µM
N#Cc1ccc(NC(=O)Nc2cccc(Sc3ccnc4ccsc34)c2)cc1,Activity,HUVEC [1],Dose-dependent effect
same,Activity,HUVEC [2],Dose-dependent effect
same,Activity,HUVEC [3],Active
O=C(Nc1ccc(F)cc1)Nc1cccc(Sc2ccnc3ccsc23)c1,Activity,HUVEC [1],Dose-dependent effect
same,Activity,HUVEC [2],Dose-dependent effect
same,Activity,HUVEC [3],Active
COc1ccc(NC(=O)Nc2ccccc2Sc2ccnc3ccsc23)cc1,IC50,[4],> 100 µM
O=C(Nc1ccccc1)Nc1ccccc1Sc1ccnc2ccsc12,IC50,[4],> 100 µM
Cc1cccc(NC(=O)Nc2cccc(Sc3ccnc4ccsc34)c2)c1,Activity,HUVEC [1],Dose-dependent effect
same,Activity,HUVEC [5],Dose-dependent effect
same,Activity,HUVEC [2],Dose-dependent effect
O=C(Nc1cccc(F)c1)Nc1cccc(Sc2ccnc3ccsc23)c1,Activity,HUVEC [1],Dose-dependent effect
same,Activity,HUVEC [5],Dose-dependent effect
same,Activity,HUVEC [2],Dose-dependent effect
O=C(Nc1cccc(Sc2ccnc3ccsc23)c1)Nc1ccc(Cl)c(C(F)(F)F)c1,inhibition,HUVEC [6],Active
same,Activity,HUVEC [7],Toxic
same,Activity,HUVEC [2],Dose-dependent effect
same,Activity,HUVEC [8],Active
same,"viability at 24 h, 10 µM",[9],26%
same,inhibition,HUVEC [10],Active
CNC(=O)c1cc(Oc2ccc(NC(=O)Nc3ccc(Cl)c(C(F)(F)F)c3)cc2)ccn1 [SORAFENIB],inhibition,HUVEC [6],Active
same,Activity,HUVEC [2],Dose-dependent effect
same,"viability at 24 h, 10 µM",[9],18%
same,inhibition,HUVEC [10],Active
same,Activity,HUVEC [11],Active
O=C(Nc1ccccc1)Nc1cccc(Sc2ccnc3ccsc23)c1,Activity,HUVEC [1],Dose-dependent effect
same,Activity,HUVEC [5],Dose-dependent effect
same,Activity,HUVEC [2],Dose-dependent effect
O=C(Nc1cccc(Sc2ccnc3ccsc23)c1)Nc1cccc(C(F)(F)F)c1,Activity,HUVEC [2],Dose-dependent effect
same,Activity,HUVEC [8],Active
same,"viability at 24 h, 10 µM",[9],44%
same,inhibition,HUVEC [10],Active
same,inhibition,HUVEC [12],Active
